Measured values reported in ChEMBL document CHEMBL1147937, “Kinesin spindle protein (KSP) inhibitors. Part V: discovery of 2-propylamino-2,4-diaryl-2,5-dihydropyrroles as potent, water-soluble KSP inhibitors, and modulation of their basicity by beta-fluorination to overcome cellular efflux by P-glycoprotein” (Bioorg Med Chem Lett, 2007).

Key:
[1] = Ratio of IC50 for human KBV1 cells to human KB31 cells after 16 hrs; format: cell-based; conditions: KBV1 cells and KB31 cells, read-out: Ratio IC50
In short: (§1)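 IC50 for induction of G2/M (mitotic) block was determined in two human epidermoid carcinoma lines: parental KB-3-1, which lacks Pgp, and KB-V-1. KB-V-1 was derived by culturing KB-3-1 with vinblastine and highly overexpresses Pgp. The MDR ratio is the quotient of the KB-V-1 IC50 over the KB-3-1 IC50.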

[2] = Partition coefficient, log P of the compound; format: physicochemical; conditions: octanol/water
[3] = target: T1, Kinesin-like protein KIF11 (Homo sapiens, UniProt P52732); experiment: Inhibition of KSP
T1 sequence (P52732 whole entry): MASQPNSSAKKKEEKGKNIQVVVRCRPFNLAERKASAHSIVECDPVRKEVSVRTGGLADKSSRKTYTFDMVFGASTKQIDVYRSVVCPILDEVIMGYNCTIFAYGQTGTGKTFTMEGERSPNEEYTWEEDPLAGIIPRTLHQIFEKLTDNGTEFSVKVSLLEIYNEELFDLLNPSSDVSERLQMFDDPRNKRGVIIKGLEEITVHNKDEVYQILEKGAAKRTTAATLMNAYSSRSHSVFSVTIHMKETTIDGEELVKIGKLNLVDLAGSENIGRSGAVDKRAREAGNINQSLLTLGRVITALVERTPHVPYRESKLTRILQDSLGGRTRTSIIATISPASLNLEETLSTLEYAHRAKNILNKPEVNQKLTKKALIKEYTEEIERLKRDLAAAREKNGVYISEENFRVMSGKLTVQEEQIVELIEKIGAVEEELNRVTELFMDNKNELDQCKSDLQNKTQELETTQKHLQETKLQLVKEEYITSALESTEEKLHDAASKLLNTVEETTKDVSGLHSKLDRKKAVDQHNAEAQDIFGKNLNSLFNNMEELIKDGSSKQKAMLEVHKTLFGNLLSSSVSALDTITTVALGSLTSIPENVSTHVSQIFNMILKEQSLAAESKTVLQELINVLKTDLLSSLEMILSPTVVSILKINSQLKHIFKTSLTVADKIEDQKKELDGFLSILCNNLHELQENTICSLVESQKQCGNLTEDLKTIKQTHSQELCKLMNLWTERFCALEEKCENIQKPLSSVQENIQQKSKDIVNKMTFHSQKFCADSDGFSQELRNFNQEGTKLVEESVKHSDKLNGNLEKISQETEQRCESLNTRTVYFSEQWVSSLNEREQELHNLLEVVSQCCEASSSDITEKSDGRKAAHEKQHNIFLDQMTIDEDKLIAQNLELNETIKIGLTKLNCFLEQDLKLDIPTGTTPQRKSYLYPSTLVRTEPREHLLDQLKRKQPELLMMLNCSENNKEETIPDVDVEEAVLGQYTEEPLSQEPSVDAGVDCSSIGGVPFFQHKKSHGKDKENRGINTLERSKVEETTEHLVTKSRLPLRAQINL

[4] = Dissociation constant, pKa of the compound; format: physicochemical
In short: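 Ionization constant measured with an automated pKa titrator; the value is the average of n = 3 determinations.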

[5] = target: Voltage-gated inwardly rectifying potassium channel KCNH2 (Homo sapiens, UniProt Q12809); experiment: Inhibition of hERG expressed in CHO cells by cell voltage clamp assay; format: toxicity, cell-based
Sequence of Voltage-gated inwardly rectifying potassium channel KCNH2 (Q12809 whole entry): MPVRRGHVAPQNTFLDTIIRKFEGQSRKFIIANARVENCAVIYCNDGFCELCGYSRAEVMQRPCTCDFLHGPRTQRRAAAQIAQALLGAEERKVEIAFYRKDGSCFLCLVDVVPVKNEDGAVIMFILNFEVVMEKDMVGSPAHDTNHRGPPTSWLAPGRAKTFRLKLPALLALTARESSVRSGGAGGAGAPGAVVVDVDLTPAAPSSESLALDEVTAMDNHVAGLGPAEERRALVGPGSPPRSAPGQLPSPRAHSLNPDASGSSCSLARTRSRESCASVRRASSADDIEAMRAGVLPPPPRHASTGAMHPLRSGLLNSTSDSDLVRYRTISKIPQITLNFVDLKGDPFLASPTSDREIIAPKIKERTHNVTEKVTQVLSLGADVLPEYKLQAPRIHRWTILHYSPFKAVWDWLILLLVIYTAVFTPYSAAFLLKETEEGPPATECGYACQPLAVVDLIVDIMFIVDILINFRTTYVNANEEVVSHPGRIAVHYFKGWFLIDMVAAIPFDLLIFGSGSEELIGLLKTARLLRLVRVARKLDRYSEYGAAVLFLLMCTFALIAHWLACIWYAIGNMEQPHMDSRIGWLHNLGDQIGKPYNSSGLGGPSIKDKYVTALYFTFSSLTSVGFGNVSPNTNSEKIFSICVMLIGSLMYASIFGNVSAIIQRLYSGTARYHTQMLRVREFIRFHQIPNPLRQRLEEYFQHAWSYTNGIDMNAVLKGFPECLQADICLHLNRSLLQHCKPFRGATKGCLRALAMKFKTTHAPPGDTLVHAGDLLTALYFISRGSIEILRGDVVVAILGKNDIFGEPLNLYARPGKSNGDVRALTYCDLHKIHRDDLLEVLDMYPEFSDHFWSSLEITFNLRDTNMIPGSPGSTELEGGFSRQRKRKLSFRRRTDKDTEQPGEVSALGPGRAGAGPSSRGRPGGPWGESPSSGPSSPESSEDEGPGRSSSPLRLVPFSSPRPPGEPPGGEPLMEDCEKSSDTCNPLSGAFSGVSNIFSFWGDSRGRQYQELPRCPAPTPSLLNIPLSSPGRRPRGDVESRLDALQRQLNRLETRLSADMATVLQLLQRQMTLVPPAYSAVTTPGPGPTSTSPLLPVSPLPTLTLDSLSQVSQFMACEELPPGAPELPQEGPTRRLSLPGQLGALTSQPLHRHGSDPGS

[6] = Solubility in 0.1 M citrate at pH 4.0; format: physicochemical; conditions: 0.1 M citrate buffer
In short: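 Aqueous solubility measured on the free-base form in 0.1 M citrate, with an initial pH of 4.0.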

[7] = target: T1, Kinesin-like protein KIF11; experiment: Inhibition of KSP in KB31 cells; format: cell-based; in short: as §1
MDR1 [8] = experiment: Permeability across LLCPK1 cells expressing MDR1 gene; format: ADME, cell-based; conditions: human, LLC-PK1; read-out: permeability
In short: (§2)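 Monolayer transport assay in LLC-PK1 cells transfected with the human MDR1 gene. The efflux ratio is basolateral-to-apical over apical-to-basolateral transport. Passive permeability is reported in 10^-6 cm/s.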

MDR1 [9] = experiment: Efflux ratio of permeability from basolateral to apical over apical to basolateral side of the […] cell transfected with MDR1 by monolayer transport assay; format: ADME, cell-based; conditions: LLC-PK1; in short: as §2
[10] = target: T1, Kinesin-like protein KIF11; experiment: Inhibition of KSP in KBV1 cells overexpressing Pgp; format: cell-based; in short: as §1

| Structure (SMILES) | selectivity ratio at 16 h [1] | logP [2] | IC50 [3] [nM] | pKa [4] | IC50 [5] [nM] | solubility [6] [mg/mL] | IC50 [7] [nM] | Papp (MDR1 [8]) [×10⁻⁶ cm/s] | efflux ratio (MDR1 [9]) | IC50 [10] [nM] |
| --- | --- | --- | --- | --- | --- | --- | --- | --- | --- | --- |
| CCNCCC[C@@]1(c2ccccc2)C=C(c2cc(F)ccc2F)CN1C(=O)N(C)C | > 135 | 1.6 | 10.2 | 10.7 |  |  |  |  |  |  |
| CN(C)C(=O)N1CC(c2cc(F)ccc2F)=C[C@@]1(CCCNCCF)c1ccccc1 | 32 | 2.6 | 10.2 | 8.8 |  |  |  |  |  |  |
| CN(C)C(=O)N1CC(c2cc(F)ccc2F)=C[C@@]1(CCCNCC(F)(F)F)c1ccccc1 | 1 | > 3.2 | 110 | 5.2 |  |  |  |  |  |  |
| CN(C)C(=O)N1N=C(c2cc(F)ccc2F)C[C@@]1(CCCN)c1ccccc1 | 490 |  |  | 10.3 | 19300 | > 12 |  |  |  |  |
| CN(C)C(=O)N1CC(c2cc(F)ccc2F)=C[C@@]1(CC[C@H](N)C(F)F)c1ccccc1 | 5 | 3.2 | 5.2 |  | 15900 | > 10 | 24 | 38 | 2.5 | 123 |
| CN(C)C(=O)N1CC(c2cc(F)ccc2F)=C[C@@]1(CCCNCC(F)F)c1ccccc1 | 3 | 3.4 | 12.1 | 7 |  |  |  |  |  |  |
| CN(C)C(=O)N1CC(c2cc(F)ccc2F)=C[C@@]1(CCCN)c1ccccc1 | 1200 | 1.1 | 2.2 | 10.3 | 7100 | > 12 |  | 4 | 18.5 | 28000 |
